Experimental data of several laboratories.
Compare with care: the assays were run in different laboratories.
Target: Homeodomain-interacting protein kinase 2 (HIPK2, Homo sapiens, UniProt Q9H2X6)

SMILES	read-out	technique	concentration	remaining binding [%]
CN(C)c1ncc(F)c(-c2cnn3ncccc23)n1	binding	–	1 µM	57
COc1cnc(Nc2cccc(S(N)(=O)=O)c2)nc1N1CCN(c2ccccc2)CC1	binding	competition with immobilised ligand	1 µM	100
Nc1ncc2c(n1)-c1c([nH]c3ccc(C#CC4CC4)cc13)CCCC2	binding	competition with immobilised ligand	1 µM	97
Cc1cnc(Nc2ccc(C(=O)N3CCC(N4CCCC4)CC3)cc2)nc1-c1cc2ccccc2s1	binding	competition with immobilised ligand	1 µM	0.5
C[C@@H](c1ccc(-n2cnc3c(N)ncnc32)cc1)N1CCc2nn(C)c(Cc3ccccc3)c2C1=O	binding	competition with immobilised ligand	0.1 µM	80
CN(c1nccc(-c2cnn3ncccc23)n1)C1CC1	binding	–	1 µM	100
C[C@H](NC(=O)c1cnc2n1[C@](C)(Cc1ccc(C#N)cc1)C(=O)N2c1cc(Cl)c(F)c(Cl)c1)C(=O)NC1(c2ccccn2)CC1	cell-free assay	competition with immobilised ligand	1 µM	100
CN(C)c1nccc(-c2cnn3ncccc23)n1	binding	–	1 µM	49
Cc1cc(-n2nc(Cc3cc(F)cc(C(F)(F)F)c3)nc2C)ccc1C(N)=O	cell-free assay	competition with immobilised ligand	1 µM	100
O=C(c1ccc(Nc2ncc(Cl)c(-c3ccc(Cl)s3)n2)cc1)N1CCC(N2CCCC2)CC1	binding	competition with immobilised ligand	1 µM	0.15
COc1ccnn2ncc(-c3ccnc(N(C)C)n3)c12	binding	–	1 µM	71
O=C(Nc1c[nH]nc1C(=O)NC1CCNCC1)c1cc(F)cc(F)c1	binding	competition with immobilised ligand	1 µM	33
CCCOc1ccc([C@@H]2[C@@H](C(=O)O)[C@H](c3ccc4c(c3)OCO4)CN2CC(=O)Nc2c(CC)cccc2CC)cc1	cell-free assay	competition with immobilised ligand	1 µM	80
F[C@@H]1CCN(c2nccc(-c3cnn4ncccc34)n2)C1	binding	–	1 µM	100
CCC(=O)N[C@@H]1CC[C@H](C(=O)N(C)c2ccc(-c3nc4ccccc4o3)cc2)C1	cell-free assay	competition with immobilised ligand	1 µM	100
COc1cc(Nc2nccc(-c3cnn4nc(OC)ccc34)n2)cc(C(F)(F)F)c1	binding	competition with immobilised ligand	1 µM	34
O=C(O)[C@H]1[C@H](Cn2nnc3ccccc3c2=O)CC[C@@H]1C(=O)c1ccc(OCCC2CCOCC2)cc1	cell-free assay	competition with immobilised ligand	1 µM	100
N[C@@H]1CCN(c2nccc(-c3cnn4ncccc34)n2)C1	binding	–	1 µM	100
Cc1c[nH]c2nccc(Oc3c(F)cc(Nc4cc(Cl)nc(N)n4)cc3F)c12	cell-free assay	competition with immobilised ligand	0.1 µM	90
O=C(c1ccc(Nc2nccc(-c3cc4ccccc4s3)n2)cc1)N1CCC(N2CCCC2)CC1	binding	competition with immobilised ligand	1 µM	8.8
O=C(NCc1ncc(C(F)(F)F)cc1Cl)c1ccc2c(c1)C1(CCS(=O)(=O)CC1)[C@@H](C1CC1)N2S(=O)(=O)c1ccc(F)cc1	cell-free assay	competition with immobilised ligand	1 µM	72
C[C@H]1CCN(c2nccc(-c3cnn4ncccc34)n2)C1	binding	–	1 µM	45
